Sampled rows, rich in hits. Any-hit rate of the full collection: about 1.6%.
JMJD2C inh – human JMJD2C demethylase inhibition | Q9H3R0 | GST-JMJD2C(1-420) H3K9me3 demethylation, DELFIA europium | inhibition, % at 2.35 µM | 330,000 compounds, 0.069% hits;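 active = more than half of a compound's replicate wells show inhibition beyond 50%, single wells judged on their own value; inconclusive = some, but no more than half, of replicates pass 50% inhibition; inactive = no replicate passes 50% inhibition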;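 note: signal counts dimethyl H3K9 product captured on neutravidin plate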
T cell modulator – T cell immune modulators affecting CD8 T cell-vesicle binding. 2C CD8+ T cell-vesicle binding, flow cytometry; active compounds read low. response (vesicle binding), % at 7 µM. 330,000 compounds, 0.068% hits;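 active = response, share of CD8 T cells binding vesicles, and their 90th percentile fluorescence all below set limits, cut at about 80% in these data, passing the limit was not always enough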;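 note: values below 100% mean blocked vesicle binding to the CD8+ T cells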
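Test system: purified 2C TCR transgenic mouse naive CD8+ T cells. Probe or stimulus: QL9-peptide-loaded Drosophila micro-vesicles bearing Ld, ICAM-1 and B7-1. Incubation: binding step 1.5 h, 37 °C, antibody labelling 20 min, ice. Measured by: flow cytometry of vesicle-bound cells.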
LANA-H2B inh – blocks KSHV LANA binding to histone H2A/H2B. inhibition, % (concentration not given with the values). 320,000 compounds, 0.6% hits. Q9QR71. cell-free LANA-H2A/H2B peptide, fluorescence polarization. AID 2629; in the data active = inhibition mostly above about 10%, no sharp cut-off; inactive = mostly below about 6.7%
HDAC3 inhib – human HDAC3 inhibition; O15379; recombinant HDAC3, fluorogenic peptide/trypsin coupled, fluorescence; inhibition, % at 8.3 µM; 320,000 compounds, 0.15% hits; in the data active = inhibition above about 26%, passing the limit was not always enough; inconclusive = no clear call, values can overlap the other calls
Pemphigus Ab inh – human desmoglein-3 autoantibody binding inhibition | P32926 | DSG3-coupled beads, scFv-anti-DSG3-GFP binding, flow cytometry; active compounds read low | binding (percent of control), % at 10 µM | 310,000 compounds, 0.48% hits;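 active = binding more than 3 SD below its plate's average and above zero; inconclusive = below that plate limit but binding exactly zero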;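 note: hits lower antibody fragment binding to DSG3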
Arrestin-AP2 inh – inhibitors of human beta-arrestin and AP2 interaction; FITC-arrestin peptide / GST-AP2 beads, flow cytometry; AP2 beta2 appendage carries R879A mutation; inhibition, % at 10 µM; 340,000 compounds, 0.31% hits;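 active = inhibition above a set limit, near 3 SD of compounds lacking own fluorescence, cut at about 54% in these data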
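Measured by: flow cytometry, FL1 (488/535 nm); Material: AP2 appendage R879A on GSH beads; Evaluation: percent response; Timing: pre-incubation 12 min, peptide binding 1 h, room temperature; Also added: 50 nM FITC-arrestin peptide; Medium: PBS with 0.05% Tween 20 and 0.1% BSA.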
Of the large screens only hits and unclear results are named; the others gave an inactive call; ! = not active in a repeat.

COc1ccc(CCNC(=O)c2cc(C)oc2C)cc1	LANA-H2B inh 14.1
CC(=O)NC(CC(=O)N1CCCC1)c1ccccc1 (stereo not drawn)	none
CCNC(=S)NC(=NCc1cccnc1)Nc1nc(C)cc(C)n1	JMJD2C inh 76
CCc1ccc(NC(=O)CCC(=O)c2ccccc2)cc1	none
CCN(CCCc1ccccc1)CCCc1ccccc1	LANA-H2B inh 38 (no result: HDAC3 inhib)
CCc1nnc(NC(=O)CCc2ccccc2OC)s1	none
O=C(COC(=O)CN1C(=O)NC2(CCCC2)C1=O)Nc1ccccc1C(F)(F)F	HDAC3 inhib inconclusive
Cc1ccc(-n2ncc(C#N)c2N)cc1	none (no result: Pemphigus Ab inh)
Cc1ccc(C(=O)OCC(=O)Nc2ccc3c(c2)OCCO3)cc1C	Pemphigus Ab inh 69 (no result: JMJD2C inh, T cell modulator, LANA-H2B inh, HDAC3 inhib)
Cc1cc(C)nc(-n2ncc(C#N)c2N)n1	LANA-H2B inh 11
CC1CN(c2ccccn2)C(C)CN1C(=S)Nc1ccccc1 (stereo not drawn)	none (no result: JMJD2C inh, T cell modulator, LANA-H2B inh, HDAC3 inhib)
CCCN(C(=O)c1cc(Cl)nc2ccccc12)c1c(N)n(Cc2ccccc2)c(=O)[nH]c1=O	none
CC(=O)Nc1ccc(C(=O)NC2CCCC2)cc1	none (no result: JMJD2C inh)
COc1ccc(NC2=C(Cl)C(=O)N(c3ccccc3)C2=O)c(OC)c1	LANA-H2B inh 15
O=C(CCCn1c(=O)[nH]c2ccccc2c1=O)NCCSCc1ccccc1	Pemphigus Ab inh 23
COc1ccc(NC(C)=O)cc1S(=O)(=O)NCCc1ccccn1	LANA-H2B inh 29.9
S=C(NCc1ccccc1)N/N=C/c1cccs1	LANA-H2B inh 13
Cc1ccc(NC(=O)Cc2ccc([N+](=O)[O-])cc2)c(Br)c1	Pemphigus Ab inh 6.2
O=C(C=Cc1ccccc1)c1c[nH]c2ccccc2c1=O	none (no result: JMJD2C inh, T cell modulator, LANA-H2B inh, HDAC3 inhib)
Cc1cc(C(=O)NCC(=O)Nc2c(C)cccc2C)c(C)o1	LANA-H2B inh 167.2
O=C(Nc1ccc(C(=O)NC2CCCCC2)cc1)c1cccnc1	LANA-H2B inh 14
O=S(=O)(c1ccc(=S)[nH]c1)N1CCCCCC1	LANA-H2B inh 38 (no result: JMJD2C inh)
Cc1nc(NNC(=O)c2ccc(Cl)cc2Cl)cc(-c2ccccc2)n1	Pemphigus Ab inh 71
O=C(Oc1ccc(N(Cc2cccs2)C2=NS(=O)(=O)c3ccccc32)cc1)c1ccco1	HDAC3 inhib 58 (no result: Pemphigus Ab inh)
N#Cc1ccsc1NC(=O)COC(=O)c1ccc2ccccc2c1	Pemphigus Ab inh 63
COC(=O)C1Cc2ccccc2CN1S(=O)(=O)c1ccc(F)cc1 (stereo not drawn)	none
O=S(=O)(NC1CCCCCC1)c1cccc2cccnc12	LANA-H2B inh 182
Cc1ccc(Cl)cc1N1CCN(C(=O)C2CCN(S(C)(=O)=O)CC2)CC1	LANA-H2B inh 13
COc1ccc(OC)c(CNC(=O)CCNC(=O)Cn2ccc3ccccc3c2=O)c1	none
COc1ccc(NC(=O)CSc2nc3sc(C)cc3c(=O)n2C)c(OC)c1	LANA-H2B inh 16
OC1(c2cccc(C(F)(F)F)c2)CCN(Cc2nnnn2Cc2ccccc2)CC1	none
Cn1c(SCC(=O)NC2CC2)nnc1-c1ccccc1	none
CCCCc1c(O)c2ccccc2n(CCCC)c1=O	LANA-H2B inh 14.3
Cc1ccc(C(=O)N/C(=C/c2ccc(N(C)C)cc2)C(=O)NCC2CCCO2)cc1 (stereo not drawn)	Pemphigus Ab inh 35.2
CSc1ccccc1NC(=S)NCc1ccc(Cl)cc1	none
NCCNc1ccc([N+](=O)[O-])cc1	none
CCN(CC)S(=O)(=O)c1ccc(C(=O)NCC2CCCCC2)cc1	none
CC(C)(NS(=O)(=O)OCC(Cl)(Cl)Cl)c1ccccc1	LANA-H2B inh 43
COc1cc(NC(=O)CCc2nnc3ccc(N4CCN(C)CC4)nn23)cc(OC)c1	none
CCN(CC(=O)Nc1ccccc1C(F)(F)F)C(=O)CCc1ccccc1	none
O=C(COC(=O)Cc1cccc(C(F)(F)F)c1)Nc1ccc2c(c1)OCCO2	LANA-H2B inh 146
COc1ccccc1-c1ccc(=O)n(CC(=O)NCc2ccco2)n1	LANA-H2B inh 37
CCOC(=O)/C(=N\Nc1ccc(Br)cc1)N1CC(C)OC(C)C1 (stereo not drawn)	none
CC12CCC(=O)N1C(C(=O)NNC(=O)c1ccc(Cl)cc1)CS2 (stereo not drawn)	LANA-H2B inh 32
CCCNS(=O)(=O)c1ccc(OCC(=O)Nc2ccc3c(c2)OCCO3)cc1	none
CCN1CCN(c2nc(N)c([N+](=O)[O-])c(Nc3ccc(C)cc3)n2)CC1	LANA-H2B inh 19
O=C(c1ccc([N+](=O)[O-])cc1[N+](=O)[O-])n1cnc2ccccc21	Pemphigus Ab inh 79
CCOc1ccccc1C(=O)NCC(=O)NCCSc1ccc(Br)cc1	none (no result: JMJD2C inh, T cell modulator, LANA-H2B inh, HDAC3 inhib)
CS(=O)(=O)N1CCN(c2ccccc2NC(=O)c2ccc([N+](=O)[O-])o2)CC1	Pemphigus Ab inh 28
Cc1c(-c2ccccc2)oc2c(C(=O)OCC(=O)Nc3ccc(C(N)=O)cc3)cccc2c1=O	LANA-H2B inh 28.4
C=CCn1c(SCC(=O)Nc2ccc(-c3nc4ccc(C)cc4s3)cc2)nnc1-c1ccccc1	LANA-H2B inh 159
O=C(Cc1ccc(Br)cc1)OCC(=O)N1CCCCCC1	none (no result: Pemphigus Ab inh)
CC(=O)Oc1c(-c2ccc(Br)o2)oc2ccccc2c1=O	none
Clc1ccc(N=c2ssnc2Cl)nc1	JMJD2C inh 54
COc1ccc([N+](=O)[O-])cc1NC(=S)NC(C)=O	none
Clc1ccc(-c2nnc3sc(-c4ccc(Br)o4)nn23)cc1	LANA-H2B inh 46
Cn1ncc([N+](=O)[O-])c1C(=O)Nc1ccccc1Cl	LANA-H2B inh 13
Cc1ccc(C(=O)NC2CCN(CC(=O)NC3CCC(C)CC3)CC2)cc1 (stereo not drawn)	none
CCCCCCn1nc(C(=O)N(CCOC)c2c(N)n(CCCC)c(=O)[nH]c2=O)c2ccccc2c1=O	LANA-H2B inh 18
CC(C)(C)[C@H]1COC(=O)CCCC/C=C\C[C@H](CC(=O)N(CCO)Cc2ccccc2)C(=O)N1	none (no result: JMJD2C inh, LANA-H2B inh, HDAC3 inhib)
O=C(Cc1cccs1)Nc1ccc(F)cc1	none
Clc1ccc(-c2ccnc(-n3cccc3)n2)s1	LANA-H2B inh 29.6
O=C(Nc1cccc(S(=O)(=O)N2CCCCC2)c1)c1ccco1	none (no result: Pemphigus Ab inh)
COC(=O)c1ccc(OC)c(CN2CCCN(Cc3cc(C)ccc3C)S2(=O)=O)c1	none
CCOCCCNc1nc2nc3ccc(C)cn3c(=O)c2cc1C(=O)NCC1CCCO1 (stereo not drawn)	none
CCOc1ccc(NC(=O)N(c2ccccc2)c2ccccc2)cc1	none
CN1CC(=O)N2[C@H](c3ccc4c(c3)OCO4)c3[nH]c4ccccc4c3C[C@@H]2C1=O	none

Compound activity as filed in PubChem BioAssay.
